According to ChEMBL document CHEMBL1125314, “Synthesis and evaluation of 2-pyridinone derivatives as HIV-1 specific reverse transcriptase inhibitors. 1. Phthalimidoalkyl and -alkylamino analogues” (J Med Chem, 1992):

How the values were obtained:
[1] = target: Human immunodeficiency virus type 1 reverse transcriptase (Human immunodeficiency virus 1, UniProt Q72547); assay: Inhibition of HIV-1 reverse transcriptase.
[2] = The compound was tested for hydrolysis rate at pH 7; type: ADME; settings: buffer
How it was run: (§1)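 Aqueous hydrolysis of the (aminomethyl)phthalimides followed at pH 7, 8.2 (the pH used for the RT enzyme measurements) and 9.0. Results are expressed as the observed rate constant k_obs in units of 10⁻³ min⁻¹.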

[3] = The compound was tested for hydrolysis rate at pH 8.2; type: ADME; settings: buffer; how it was run: as §1
[4] = The compound was tested for hydrolysis rate at pH 9; type: ADME; settings: buffer; how it was run: as §1

| SMILES | IC50 [1] | k obs [2] | k obs [3] | k obs [4] |
| --- | --- | --- | --- | --- |
| CCCCc1cc(NCN2C(=O)c3ccccc3C2=O)c(O)nc1C | 0.128 µM |  |  |  |
| Cc1cc(NCN2C(=O)c3ccccc3C2=O)c(O)nc1C | 0.218 µM |  |  |  |
| CCCc1cc(NCN2C(=O)c3ccccc3C2=O)c(=O)[nH]c1C | 0.058 µM |  |  |  |
| CCc1cc(NCCCN2C(=O)c3ccccc3C2=O)c(=O)[nH]c1C | 190 µM |  |  |  |
| CCC1=C(C)NC(OC)C(CCCN2C(=O)c3ccccc3C2=O)=C1 (stereo not given) | > 300 µM |  |  |  |
| CCC1=C(C)NC(OC)C(C(O)CN2C(=O)c3ccccc3C2=O)=C1 (stereo not given) | > 300 µM |  |  |  |
| CCc1cc(/C=C/N2C(=O)c3ccccc3C2=O)c(=O)[nH]c1C | 54 µM |  |  |  |
| CCc1cc(CN2C(=O)c3ccccc3C2=O)c(=O)[nH]c1C | 26.5 µM |  |  |  |
| O=C1c2ccccc2C(=O)N1CNc1cccnc1O | 1.66 µM | 0.00085 min⁻¹ | 0.0039 min⁻¹ | 0.02417 min⁻¹ |
| CCC1=C(C)NC(OC)C(CCN2C(=O)c3ccccc3C2=O)=C1 (stereo not given) | 6.2 µM |  |  |  |
| CCc1cc(C(O)CN2C(=O)c3ccccc3C2=O)c(O)nc1C (stereo not given) | > 300 µM |  |  |  |
| O=C1c2ccccc2C(=O)N1CCc1cccnc1O | > 300 µM |  |  |  |
| CCc1cc(NCCN2C(=O)c3ccccc3C2=O)c(=O)[nH]c1C | 45 µM |  |  |  |
| CCc1nc(O)c(NCN2C(=O)c3ccccc3C2=O)cc1C | 0.887 µM | 0.00722 min⁻¹ | 0.01001 min⁻¹ | 0.03627 min⁻¹ |
| Cc1ccc(NCN2C(=O)c3ccccc3C2=O)c(=O)[nH]1 | 8.1 µM | 0.00424 min⁻¹ | 0.0073 min⁻¹ | 0.027 min⁻¹ |
| CCC1=C(C)NC(OC)C(C(=O)CN2C(=O)c3ccccc3C2=O)=C1 (stereo not given) | > 300 µM |  |  |  |
| CCc1cc(CCCN2C(=O)c3ccccc3C2=O)c(O)nc1C | 210 µM |  |  |  |
| O=C1c2ccccc2C(=O)N1CNc1cc2c(nc1O)CCCC2 | 3.7 µM | 0.00777 min⁻¹ | 0.013 min⁻¹ | 0.03678 min⁻¹ |
| CCC1=C(C)NC(OC)C(CN2C(=O)c3ccccc3C2=O)=C1 (stereo not given) | 16 µM |  |  |  |
| CCc1cc(C(=O)CN2C(=O)c3ccccc3C2=O)c(=O)[nH]c1C | > 300 µM |  |  |  |
| CCc1cc(NCN2C(=O)c3ccccc3C2=O)c(O)nc1C |  | 0.00624 min⁻¹ | 0.0101 min⁻¹ | 0.0243 min⁻¹ |
